Consider 2 compounds from ChEMBL document CHEMBL3632620, “Synthesis, characterization, crystal structure determination and biological screening of novel N-1 and C5 alkyl substituted scaffolds of pyrimidine” (2015).

In brackets after ≈: the same amount, converted by molar mass. Activity calls are given as the source filed them. No cut-off for these calls is given here. Some results are limits rather than exact numbers.

Assay [1] relates to Salmonella enterica subsp. enterica serovar Abony. Description: Antibacterial activity against Salmonella abony NCTC 6017 assessed as growth inhibition at 25 to 100 ug/ml at 12 hrs by agar well diffusion method. Type of assay: functional, organism-based. (In general: A growth-free zone around the sample is the usual read-out of agar diffusion tests.)
Assay [2] deals with Staphylococcus epidermidis. Kind of assay: Antibacterial activity against Staphylococcus epidermidis ATCC 12228 assessed as growth inhibition at 100 ug/ml after 8 to 24 hrs by agar well diffusion method. Type of assay: functional. The method, boiled down:
(§1)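 Agar well diffusion on nutrient agar (peptone, yeast extract, NaCl, 2% agar, pH 7). Suspensions were set to 0.5 McFarland in sterile water, final inoculum 5x10^7 CFU/mL. Plates were swabbed and left 15 min, then ~4 mm wells received 100 µL compound in DMSO, with DMSO as control. Plates stood 2 h at room temperature, then 24 h at 37 °C. Inhibition zone diameter was measured.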

Assay [3] relates to Staphylococcus aureus. Kind of assay: Antibacterial activity against Staphylococcus aureus ATCC 6538P assessed as growth inhibition at 25 ug/ml after 8 to 24 hrs by agar well diffusion method. It is filed as functional. The note with it: read-out: DIZ. An outline of the steps:
as §1

Assay [4] relates to Escherichia coli. Description: Antibacterial activity against Escherichia coli ATCC 8739 after 24 to 48 hrs. Type of assay: functional. An outline of the steps: (§2)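 Broth MIC in nutrient broth, pH 7.0. Inoculum came from a 16 h culture set to 0.5 McFarland, then diluted 10-fold to 1.2x10^7 CFU/mL. Compounds went from a 4 mg/mL DMSO stock to final 250 to 0.03 µg/mL. Controls were inoculum without compound and compound without inoculum. Incubation was 24-48 h at 37 °C. Then 5 µL was spotted onto agar for 24 h at 37 °C. MIC is the lowest concentration with no visible growth.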

Assay [5] has as its system Staphylococcus aureus. Kind of assay: Antibacterial activity against Staphylococcus aureus ATCC 6538P assessed as growth inhibition at 25 to 100 ug/ml at 12 hrs by agar well diffusion method. It is filed as functional, organism-based.
For assay [6], the system named is Escherichia coli. Description: Antibacterial activity against Escherichia coli ATCC 8739 assessed as growth inhibition at 100 ug/ml after 8 to 24 hrs by agar well diffusion method. The note with it: read-out: DIZ. It is filed as functional. The method, boiled down: as §1
Assay [7] has as its system Salmonella enterica subsp. enterica serovar Abony. Description: Antibacterial activity against Salmonella abony NCTC 6017 assessed as growth inhibition at 25 ug/ml after 8 to 24 hrs by agar well diffusion method. Type of assay: functional. The note with it: read-out: DIZ. The method, boiled down: as §1
In assay [8] the test system is Staphylococcus aureus. Kind of assay: Antibacterial activity against Staphylococcus aureus ATCC 6538P after 24 to 48 hrs. It is filed as functional. An outline of the steps: as §2
In assay [9] the test system is Staphylococcus epidermidis. Description: Antibacterial activity against Staphylococcus epidermidis ATCC 12228 assessed as growth inhibition at 25 to 100 ug/ml at 12 hrs by agar well diffusion method. It is filed as functional, organism-based.
For assay [10], the system named is Staphylococcus epidermidis. Kind of assay: Antibacterial activity against Staphylococcus epidermidis ATCC 12228 assessed as growth inhibition at 25 ug/ml after 8 to 24 hrs by agar well diffusion method. It is filed as functional. An outline of the steps: as §1
In assay [11] the test system is Staphylococcus epidermidis. Description: Antibacterial activity against Staphylococcus epidermidis ATCC 12228 after 24 to 48 hrs. It is filed as functional. The method, boiled down:
as §2

For assay [12], the system named is Salmonella enterica subsp. enterica serovar Abony. Kind of assay: Antibacterial activity against Salmonella abony NCTC 6017 assessed as growth inhibition at 100 ug/ml after 8 to 24 hrs by agar well diffusion method. It is filed as functional. The note with it: read-out: DIZ. An outline of the steps: as §1
Assay [13] has as its system Escherichia coli. Description: Antibacterial activity against Escherichia coli ATCC 8739 assessed as growth inhibition at 25 to 100 ug/ml at 12 hrs by agar well diffusion method. Type of assay: functional, organism-based.
Assay [14] relates to Staphylococcus aureus. Kind of assay: Antibacterial activity against Staphylococcus aureus ATCC 6538P assessed as growth inhibition at 100 ug/ml after 8 to 24 hrs by agar well diffusion method. Type of assay: functional. The note with it: read-out: DIZ. The method, boiled down: as §1
Assay [15] concerns Escherichia coli. Description: Antibacterial activity against Escherichia coli ATCC 8739 assessed as growth inhibition at 25 ug/ml after 8 to 24 hrs by agar well diffusion method. The note with it: read-out: DIZ. Type of assay: functional. An outline of the steps:
as §1

The test system of assay [16] is Salmonella enterica subsp. enterica serovar Abony. Description: Antibacterial activity against Salmonella abony NCTC 6017 after 24 to 48 hrs. It is filed as functional. An outline of the steps:
as §2

In general, MIC refers to the least concentration at which growth counts as inhibited. Consider `CCOC(=O)C1(C)C(C)NC(=S)N(C)C1c1ccccc1` (configuration not stated), for which the result (in assay [1]; with Staphylococcus aureus [5]; in assay [9]; in the assay with Escherichia coli [13]) was inactive. The “diameter of the inhibition zone (DIZ)” value in assay [2] and in assay [10] was “inactive” each time. Besides, the zone of inhibition at 25 µg/mL in the assay with Staphylococcus aureus [3] stood at 10 mm; in assay [7] it was 16 mm; with Escherichia coli [15], 14 mm. The MIC against Escherichia coli [4] is 16 µg/mL (≈ 52.2 µM); against Staphylococcus aureus [8], 68 µg/mL (≈ 222 µM); in assay [11], above 250 µg/mL; in [16], 32 µg/mL (≈ 104 µM). Besides, the zone of inhibition at 100 µg/mL in the assay with Escherichia coli [6] amounted to 21 mm; in assay [12] it was 18 mm; in the assay on Staphylococcus aureus [14] it was 13 mm.

In the case of `CCOC(=O)C1(C)C(C)NC(=S)N(C)C1c1ccc(O)cc1` (configuration not stated), the result (in [1]; in the assay with Staphylococcus aureus [5]; in assay [9]; in the assay on Escherichia coli [13]) was inactive. Besides, the “diameter of the inhibition zone (DIZ)” value in assay [2] and in [10] was “inactive” in each case. Moreover, the zone of inhibition at 25 µg/mL in the assay on Staphylococcus aureus [3] was found to be 13 mm; in [7] it was 16 mm; in the assay on Escherichia coli [15] it was 17 mm. Also, the MIC in the assay on Escherichia coli [4] was 32 µg/mL (≈ 99.2 µM); in the assay with Staphylococcus aureus [8], 32 µg/mL (≈ 99.2 µM); in assay [11] it was above 250 µg/mL; in assay [16] it was 32 µg/mL (≈ 99.2 µM). Further, the zone of inhibition at 100 µg/mL in the assay on Escherichia coli [6] amounted to 20 mm; in assay [12] it was 20 mm; in the assay with Staphylococcus aureus [14] it was 15 mm.
